Measured values reported in ChEMBL document CHEMBL3286116, “Synthesis, biological evaluation and structure-activity correlation study of a series of imidazol-based compounds as Candida albicans inhibitors” (Eur J Med Chem, 2014).
Converted amounts (≈) assume the structure as drawn.

Experiments:
Type in all cases: functional
Candida albicans [1] = test: Antifungal activity against Candida albicans ATCC 90028 after 48 hrs by CLSI broth microdilution method; settings: ATCC 90028, 48 h
How it was run: (§1)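 Yeast CLSI broth microdilution (M27-A3). Compounds dissolved in DMSO at 100× the top test concentration, then diluted as serial two-fold dilutions in RPMI 1640 to final 0.125–64. Inoculum was 1.0–1.5 × 10^3 cells mL−1, incubated at 35 °C and read for growth at 48 h. MIC is the lowest concentration giving ≥50% growth inhibition versus growth control. Reported as the median of five replicates and as the geometric mean.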

Candida albicans [2] = test: Antifungal activity against Candida albicans ATCC 20891 after 48 hrs by CLSI broth microdilution method; settings: ATCC 20891, 48 h; how it was run: as §1
Candida albicans [3] = test: Antifungal activity against Candida albicans PMC 1011 after 48 hrs by CLSI broth microdilution method; settings: PMC 1011, 48 h; how it was run: as §1
Pichia kudriavzevii [4] = test: Antifungal activity against Candida krusei DSM 6128 after 48 hrs by CLSI broth microdilution method; settings: DSM 6128, 48 h; how it was run: as §1
Pichia kudriavzevii [5] = test: Antifungal activity against Candida krusei PMC 0613 after 48 hrs by CLSI broth microdilution method; settings: PMC 0613, 48 h; how it was run: as §1
Candida tropicalis [6] = test: Antifungal activity against Candida tropicalis PMC 0910 after 48 hrs by CLSI broth microdilution method; settings: PMC 0910, 48 h; how it was run: as §1
Candida tropicalis [7] = test: Antifungal activity against Candida tropicalis DSM 11953 after 48 hrs by CLSI broth microdilution method; settings: DSM 11953, 48 h; how it was run: as §1
Candida parapsilosis [8] = test: Antifungal activity against Candida parapsilosis DSM 11224 after 48 hrs by CLSI broth microdilution method; settings: Lodderomyces parapsilosis, DSM 11224, 48 h; how it was run: as §1
Candida parapsilosis [9] = test: Antifungal activity against Candida parapsilosis ATCC 22019 after 48 hrs by CLSI broth microdilution method; settings: Lodderomyces parapsilosis, ATCC 22019, 48 h; how it was run: as §1
Nakaseomyces glabratus [10] = test: Antifungal activity against Candida glabrata PMC 0805 after 48 hrs by CLSI broth microdilution method; settings: PMC 0805, 48 h; how it was run: as §1
Nakaseomyces glabratus [11] = test: Antifungal activity against Candida glabrata PMC 0807 after 48 hrs by CLSI broth microdilution method; settings: PMC 0807, 48 h; how it was run: as §1
Cryptococcus neoformans [12] = test: Antifungal activity against Cryptococcus neoformans PMC 2123 after 72 hrs by CLSI broth microdilution method; settings: PMC 2123, 72 h
How it was run: (§2)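 Cryptococcus neoformans tested by CLSI broth microdilution in RPMI 1640, with serial two-fold dilutions from DMSO stocks at 100× the top concentration, final 0.125–64. Inoculum was 1.0–1.5 × 10^3 cells mL−1 at 35 °C, with growth read at 72 h. MIC is the lowest concentration with ≥50% growth inhibition versus control. Median of five replicates, plus geometric mean.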

Cryptococcus neoformans [13] = test: Antifungal activity against Cryptococcus neoformans PMC 2136 after 72 hrs by CLSI broth microdilution method; settings: PMC 2136, 72 h; how it was run: as §2
Cryptococcus neoformans [14] = test: Antifungal activity against Cryptococcus neoformans PMC 2115 after 72 hrs by CLSI broth microdilution method; settings: PMC 2115, 72 h; how it was run: as §2
Cryptococcus neoformans [15] = test: Antifungal activity against Cryptococcus neoformans PMC 2103 after 72 hrs by CLSI broth microdilution method; settings: PMC 2103, 72 h; how it was run: as §2
Cryptococcus neoformans [16] = test: Antifungal activity against Cryptococcus neoformans PMC 2107 after 72 hrs by CLSI broth microdilution method; settings: PMC 2107, 72 h; how it was run: as §2
Cryptococcus neoformans [17] = test: Antifungal activity against Cryptococcus neoformans PMC 2102 after 72 hrs by CLSI broth microdilution method; settings: PMC 2102, 72 h; how it was run: as §2
Cryptococcus neoformans [18] = test: Antifungal activity against Cryptococcus neoformans DSM 11959 after 72 hrs by CLSI broth microdilution method; settings: DSM 11959, 72 h; how it was run: as §2
Cryptococcus neoformans [19] = test: Antifungal activity against Cryptococcus neoformans PMC 2111 after 72 hrs by CLSI broth microdilution method; settings: PMC 2111, 72 h; how it was run: as §2
[20] = test system: Trichophyton mentagrophytes; test: Antifungal activity against Trichophyton mentagrophytes DSM 4870 after 72 hrs by CLSI broth microdilution method; settings: DSM 4870, 72 h
How it was run: (§3)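 Dermatophytes tested by CLSI broth microdilution for filamentous fungi (M38-A2). Serial two-fold dilutions of DMSO-dissolved compound in RPMI 1640, final 0.125–64. Inoculum was 0.4–5 × 10^4 CFU mL−1, incubated at 35 °C and read at 72 h. MIC80 is the lowest concentration giving ≥80% growth inhibition versus growth control. Median of five replicates, plus geometric mean.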

[21] = test system: Trichophyton mentagrophytes; test: Antifungal activity against Trichophyton mentagrophytes PMC 6515 after 72 hrs by CLSI broth microdilution method; settings: PMC 6515, 72 h; how it was run: as §3
[22] = test system: Trichophyton mentagrophytes; test: Antifungal activity against Trichophyton mentagrophytes PMC 6531 after 72 hrs by CLSI broth microdilution method; settings: PMC 6531, 72 h; how it was run: as §3
[23] = test system: Trichophyton mentagrophytes; test: Antifungal activity against Trichophyton mentagrophytes PMC 6509 after 72 hrs by CLSI broth microdilution method; settings: PMC 6509, 72 h; how it was run: as §3
[24] = test system: Trichophyton mentagrophytes; test: Antifungal activity against Trichophyton mentagrophytes PMC 6503 after 72 hrs by CLSI broth microdilution method; settings: PMC 6503, 72 h; how it was run: as §3
[25] = test system: Trichophyton mentagrophytes; test: Antifungal activity against Trichophyton mentagrophytes PMC 6552 after 72 hrs by CLSI broth microdilution method; settings: PMC 6552, 72 h; how it was run: as §3
Nannizzia gypsea [26] = test: Antifungal activity against Microsporum gypseum PMC 7303 after 72 hrs by CLSI broth microdilution method; settings: PMC 7303, 72 h; how it was run: as §3
Nannizzia gypsea [27] = test: Antifungal activity against Microsporum gypseum PMC 7331 after 72 hrs by CLSI broth microdilution method; settings: PMC 7331, 72 h; how it was run: as §3
Nannizzia gypsea [28] = test: Antifungal activity against Microsporum gypseum DSM 3824 after 72 hrs by CLSI broth microdilution method; settings: DSM 3824, 72 h; how it was run: as §3
Candida albicans [29] = test: Antifungal activity against Candida albicans ATCC 24433 after 48 hrs by CLSI broth microdilution method; settings: ATCC 24433, 48 h; how it was run: as §1
Candida albicans [30] = test: Antifungal activity against Candida albicans ATCC 3153 after 48 hrs by CLSI broth microdilution method; settings: ATCC 3153, 48 h; how it was run: as §1
Candida albicans [31] = test: Antifungal activity against Candida albicans ATCC 10231 after 48 hrs by CLSI broth microdilution method; settings: ATCC 10231, 48 h; how it was run: as §1
Candida albicans [32] = test: Antifungal activity against Candida albicans ATCC 76615 after 48 hrs by CLSI broth microdilution method; settings: ATCC 76615, 48 h; how it was run: as §1
Candida albicans [33] = test: Antifungal activity against Candida albicans ATCC 10261 after 48 hrs by CLSI broth microdilution method; settings: ATCC 10261, 48 h; how it was run: as §1

Compound	MIC50 (Candida albicans [1])	MIC50 (Candida albicans [2])	MIC50 (Candida albicans [3])	MIC50 (Pichia kudriavzevii [4])	MIC50 (Pichia kudriavzevii [5])	MIC50 (Candida tropicalis [6])	MIC50 (Candida tropicalis [7])	MIC50 (Candida parapsilosis [8])	MIC50 (Candida parapsilosis [9])	MIC50 (Nakaseomyces glabratus [10])	MIC50 (Nakaseomyces glabratus [11])	MIC50 (Cryptococcus neoformans [12])	MIC50 (Cryptococcus neoformans [13])	MIC50 (Cryptococcus neoformans [14])	MIC50 (Cryptococcus neoformans [15])	MIC50 (Cryptococcus neoformans [16])	MIC50 (Cryptococcus neoformans [17])	MIC50 (Cryptococcus neoformans [18])	MIC50 (Cryptococcus neoformans [19])	MIC80 [20]	further results
O=C(OC(Cn1ccnc1)c1ccc(Cl)cc1)N1CCN(C(=O)c2ccco2)CC1 (stereo unspecified)	32 mg/L (≈ 74.6 µM)	64 mg/L (≈ 149 µM)	128 mg/L (≈ 298 µM)	128 mg/L (≈ 298 µM)	128 mg/L (≈ 298 µM)	128 mg/L (≈ 298 µM)	128 mg/L (≈ 298 µM)	128 mg/L (≈ 298 µM)	128 mg/L (≈ 298 µM)	128 mg/L (≈ 298 µM)	128 mg/L (≈ 298 µM)	32 mg/L (≈ 74.6 µM)	128 mg/L (≈ 298 µM)	128 mg/L (≈ 298 µM)	128 mg/L (≈ 298 µM)	32 mg/L (≈ 74.6 µM)	128 mg/L (≈ 298 µM)	128 mg/L (≈ 298 µM)	128 mg/L (≈ 298 µM)	128 mg/L (≈ 298 µM)	MIC80 [21]: 128 mg/L (≈ 298 µM); MIC80 [22]: 128 mg/L (≈ 298 µM); MIC80 [23]: 128 mg/L (≈ 298 µM); MIC80 [24]: 128 mg/L (≈ 298 µM); MIC80 [25]: 128 mg/L (≈ 298 µM); MIC80 (Nannizzia gypsea [26]): 128 mg/L (≈ 298 µM); MIC80 (Nannizzia gypsea [27]): 128 mg/L (≈ 298 µM); MIC80 (Nannizzia gypsea [28]): 128 mg/L (≈ 298 µM); MIC50 (Candida albicans [29]): 128 mg/L (≈ 298 µM); MIC50 (Candida albicans [30]): 32 mg/L (≈ 74.6 µM); MIC50 (Candida albicans [31]): 64 mg/L (≈ 149 µM); MIC50 (Candida albicans [32]): 64 mg/L (≈ 149 µM); MIC50 (Candida albicans [33]): 32 mg/L (≈ 74.6 µM)
O=C(OC(Cn1ccnc1)c1ccc(Cl)cc1)N1CCN(c2ccc([N+](=O)[O-])cc2)CC1 (stereo unspecified)	2 mg/L (≈ 4.39 µM)	8 mg/L (≈ 17.5 µM)	16 mg/L (≈ 35.1 µM)	128 mg/L (≈ 281 µM)	16 mg/L (≈ 35.1 µM)	64 mg/L (≈ 140 µM)	128 mg/L (≈ 281 µM)	4 mg/L (≈ 8.77 µM)	8 mg/L (≈ 17.5 µM)	64 mg/L (≈ 140 µM)	64 mg/L (≈ 140 µM)	64 mg/L (≈ 140 µM)	8 mg/L (≈ 17.5 µM)	32 mg/L (≈ 70.2 µM)	8 mg/L (≈ 17.5 µM)	8 mg/L (≈ 17.5 µM)	16 mg/L (≈ 35.1 µM)	8 mg/L (≈ 17.5 µM)	8 mg/L (≈ 17.5 µM)	64 mg/L (≈ 140 µM)	MIC80 [21]: 32 mg/L (≈ 70.2 µM); MIC80 [22]: 32 mg/L (≈ 70.2 µM); MIC80 [23]: 32 mg/L (≈ 70.2 µM); MIC80 [24]: 64 mg/L (≈ 140 µM); MIC80 [25]: 32 mg/L (≈ 70.2 µM); MIC80 (Nannizzia gypsea [26]): 32 mg/L (≈ 70.2 µM); MIC80 (Nannizzia gypsea [27]): 16 mg/L (≈ 35.1 µM); MIC80 (Nannizzia gypsea [28]): 64 mg/L (≈ 140 µM); MIC50 (Candida albicans [29]): 32 mg/L (≈ 70.2 µM); MIC50 (Candida albicans [30]): 16 mg/L (≈ 35.1 µM); MIC50 (Candida albicans [31]): 16 mg/L (≈ 35.1 µM); MIC50 (Candida albicans [32]): 128 mg/L (≈ 281 µM); MIC50 (Candida albicans [33]): 8 mg/L (≈ 17.5 µM)
